The list is not random: actives were taken first. Their share in the collection is about 1.5%.
HDAC3 inhib – HDAC3 deacetylase inhibitors, primary screen, biochemical, fluorescence, cell-free homogeneous | Histone deacetylase 3 (Homo sapiens), O15379 | recombinant HDAC3, fluorogenic peptide/trypsin coupled | inhibition, % at 8.3 µM | actives 0.15% (n = 320,000); in the data active = inhibition above about 26%, passing the limit was not always enough; inconclusive = no clear call, values can overlap the other calls
Arrestin-AP2 inh – inhibitors of beta-arrestin/AP2 binding, primary screen, biochemical, GPCR trafficking, flow cytometry; actives 0.31% (n = 340,000); AID 504490, 2011; beta-arrestin 1 C-terminal peptide binding to AP2 beta2-adaptin appendage (human); FITC-arrestin peptide / GST-AP2 beads; AP2 beta2 appendage carries R879A mutation; inhibition, % at 10 µM;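 active = inhibition above a set limit, near 3 SD of compounds lacking own fluorescence, cut at about 54% in these data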
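System: GST-AP2 R879A glutathione beads | Also added: FITC-arrestin peptide, 50 nM | Times: 12 min plus 1 h, RT | Signal: Bead flow cytometry, FITC channel | Buffer or medium: PBS with 0.05% Tween 20 and 0.1% BSA | Read-out basis: Percent drop in bead-associated FITC signal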
LANA-H2A inh – blockers of LANA interaction with H2A/H2B – biochemical, FP readout, HTS, primary screen. Protein LANA1 (Human herpesvirus 8 type P (isolate GK18)), Q9QR71. cell-free LANA-H2A/H2B peptide, fluorescence polarization. inhibition, % (test concentration not listed). actives 0.6% (n = 320,000). AID 2629, 2010; in the data active = inhibition mostly above about 10%, no sharp cut-off; inactive = mostly below about 6.7%
T cell HTS – modulators of CD8 T cell-vesicle binding, primary screen, mouse 2C CD8+ T cells, flow cytometry | 2C CD8+ T cell-vesicle binding; hits give low values | response (vesicle binding), % at 7 µM | actives 0.068% (n = 330,000);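 active = response, share of CD8 T cells binding vesicles, and their 90th percentile fluorescence all below set limits, cut at about 80% in these data, passing the limit was not always enough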;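 also: values below 100% mean blocked vesicle binding to the CD8+ T cells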
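Assay system – 2C mouse CD8+ T cells · Also added – QL9-loaded Drosophila micro-vesicles · Timing – Cell–vesicle co-incubation 1.5 h at 37 °C, staining 20 min on ice · Signal – flow cytometry of vesicle-bound cells · Measure – percent CD8+ FL2 mean versus row control · Controls – Peptide-free naked vesicles (low) and QL9 vesicles with 0.7% DMSO vehicle (high)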
DSG3 Ab inh – inhibitors of pemphigus antibody binding to DSG3, primary screen, biochemical, bead-based, flow cytometry, scFv-GFP | DSG3-coupled beads, scFv-anti-DSG3-GFP binding; hits give low values | AID 588358, 2011 | binding (percent of control), % at 10 µM | actives 0.48% (n = 310,000) | Desmoglein-3 (Homo sapiens), P32926;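 active = binding more than 3 SD below its plate's average and above zero; inconclusive = below that plate limit but binding exactly zero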;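 also: hits lower antibody fragment binding to DSG3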
Arr AP2 CP1 – inhibitors of arrestin peptide binding to AP2, confirmation, biochemical, cherry pick 1, flow cytometry beads. shares compounds with Arrestin-AP2 inh. GST-AP2 beads, FITC arrestin peptide binding; GST-fused beta2-adaptin appendage, R879A mutant. inhibition, % at 10 µM. actives 2% (n = 1,300). AID 504908, 2011;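 active = inhibition above a set limit, roughly 3 SD of non-fluorescent compound noise, cut at about 38% in these data; inactive = inhibition at or below that limit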;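 also: loss of bead fluorescence from 50 nM FITC arrestin peptide bound to appendage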
Target sequence (P63010 whole entry, looked up, the tested form may be a part, one chain of several): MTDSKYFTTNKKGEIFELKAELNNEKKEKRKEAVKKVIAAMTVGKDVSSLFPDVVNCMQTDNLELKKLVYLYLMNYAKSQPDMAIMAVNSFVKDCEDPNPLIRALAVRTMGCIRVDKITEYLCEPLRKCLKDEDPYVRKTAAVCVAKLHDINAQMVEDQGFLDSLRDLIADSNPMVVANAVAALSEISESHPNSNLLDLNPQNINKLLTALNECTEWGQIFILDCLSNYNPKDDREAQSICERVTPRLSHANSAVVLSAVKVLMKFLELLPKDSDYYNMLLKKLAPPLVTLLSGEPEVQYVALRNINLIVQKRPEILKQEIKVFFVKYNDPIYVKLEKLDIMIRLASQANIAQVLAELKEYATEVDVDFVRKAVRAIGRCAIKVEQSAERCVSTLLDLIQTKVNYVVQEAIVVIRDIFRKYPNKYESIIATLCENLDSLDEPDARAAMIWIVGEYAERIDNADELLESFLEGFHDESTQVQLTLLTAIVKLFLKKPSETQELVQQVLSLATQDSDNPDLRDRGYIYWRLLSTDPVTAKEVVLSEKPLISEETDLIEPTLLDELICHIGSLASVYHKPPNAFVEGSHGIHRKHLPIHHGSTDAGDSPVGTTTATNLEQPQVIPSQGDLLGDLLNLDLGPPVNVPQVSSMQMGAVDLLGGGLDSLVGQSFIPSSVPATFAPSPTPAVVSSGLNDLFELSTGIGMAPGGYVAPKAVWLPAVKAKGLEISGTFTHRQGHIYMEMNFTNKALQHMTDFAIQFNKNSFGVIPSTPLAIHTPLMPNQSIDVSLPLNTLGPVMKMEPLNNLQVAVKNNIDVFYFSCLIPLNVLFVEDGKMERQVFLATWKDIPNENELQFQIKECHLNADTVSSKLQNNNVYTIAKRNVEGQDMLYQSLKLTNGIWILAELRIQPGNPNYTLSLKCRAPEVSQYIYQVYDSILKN
GST GSH counter – GST-fluorescein capture on glutathione beads, confirmation, artefact control for arrestin-AP2 inhibitor project, biochemical, cherry pick 1, flow cytometry; shares compounds with Arrestin-AP2 inh; GST-fluorescein binding to GSH beads, fluorescence, counter-screen; inhibition, % at 10 µM; actives 2% (n = 1,300);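 active = inhibition above 50%, about 3 SD of the inhibition seen with non-fluorescent compounds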;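 also: fluorescein maleimide labelled GST captured on 4 micron glutathione beads; higher means more loss of bead fluorescence from quenching or blocked binding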
Large screens that a line does not name were inactive (follow-up assays come after a bar, where shown).

CN(C)C1(CNC(=O)c2cccc(S(=O)(=O)Nc3ccc(Br)cc3)c2)CCCCC1	none | Arr AP2 CP1 inactive | GST GSH counter inactive
CCOC(=O)C1=C(N)Oc2cc(O)ccc2C1c1ccc(Br)cc1 (stereo not drawn)	none
Cc1ccc(N/C=C2/Sc3ccccc3NC2=O)cc1	Arrestin-AP2 inh 83 | Arr AP2 CP1 inactive | GST GSH counter inactive
NC1=NC(=O)C(Cc2ccc(OC(F)(F)F)cc2)S1 (stereo not drawn)	none
O=C(N/N=C/c1cccn1-c1ccc([N+](=O)[O-])cc1)c1cccnc1	none
CCN(CC(=O)Nc1ccc(NC(C)=O)cc1)C(=O)CCN1C(=O)c2cccc([N+](=O)[O-])c2C1=O	Arrestin-AP2 inh 64 | Arr AP2 CP1 inactive | GST GSH counter inactive
COc1cc(OC)cc(C(=O)Nc2cc(NC(=O)c3ccco3)ccc2OC)c1	none
COc1ccc(CN(C)C(=O)c2cc(S(=O)(=O)N3CCOCC3)ccc2N2CCCC2)cc1	none (no result: DSG3 Ab inh) | Arr AP2 CP1 inactive | GST GSH counter inactive
COc1ccc(CCC(=O)N2CCN(S(=O)(=O)c3ccc(C)cc3)CC2)cc1	none
O=C(O)c1cc2nc(-c3ccccc3)cc(-c3ccccc3)n2n1	Arrestin-AP2 inh 68 | Arr AP2 CP1 inactive | GST GSH counter inactive
COc1cc2c(c(OC)c1O)C(=O)CO2	none
O=C(CSc1nc2ccc([N+](=O)[O-])cc2[nH]1)c1ccc2ccccc2c1	Arrestin-AP2 inh 106 | Arr AP2 CP1 inactive | GST GSH counter inactive
C[C@@H](N)C(=O)NC[C@H]1O[C@@H](n2cnc3c(N)ncnc32)[C@H](O)[C@@H]1O	none (no result: HDAC3 inhib, LANA-H2A inh, T cell HTS)
O=C(Nc1sc2c(c1C(=O)NC1CCCCC1)CCC2)c1ccco1	none (no result: HDAC3 inhib, LANA-H2A inh, T cell HTS)
CN(c1ccc(F)cc1)S(=O)(=O)c1ccc(Cl)c(C(=O)NCC2(N3CCOCC3)CCCCC2)c1	none (no result: HDAC3 inhib, LANA-H2A inh, T cell HTS, DSG3 Ab inh) | Arr AP2 CP1 inactive | GST GSH counter inactive
COc1ccccc1C(=O)N/C(=C\c1cn(S(=O)(=O)N(C)C)c2ccccc12)C(=O)NCCN1CCOCC1	none
CCOc1ccc(CN2CCN(Cc3cc4ccccc4o3)CC2CCO)cc1 (stereo not drawn)	Arrestin-AP2 inh 66 | Arr AP2 CP1 inactive | GST GSH counter inactive
CC(=O)Nc1ccc(NC(=O)CSc2nnc(C)n2-c2ccccc2)cc1	Arrestin-AP2 inh 60 | Arr AP2 CP1 inactive | GST GSH counter inactive
O=C(O)c1cc(S(=O)(=O)NCCOc2ccccc2)ccc1Cl	none
c1ccc2[nH]c(SCc3cn4cccnc4n3)nc2c1	none
CCN(C[C@H]1N[C@@](C)(C(=O)OC)[C@H]2C(=O)N(Cc3ccccc3)C(=O)[C@@H]12)C(=O)c1ccccc1	Arrestin-AP2 inh 57 (no result: HDAC3 inhib, LANA-H2A inh) | Arr AP2 CP1 inactive | GST GSH counter inactive
Cc1c(NC(=O)c2ccc(N(C)S(=O)(=O)c3ccccc3)cc2)c(=O)n(-c2ccccc2)n1C	Arrestin-AP2 inh 54 | Arr AP2 CP1 inactive | GST GSH counter inactive
O=C(Nc1ccc(-n2cnnn2)cc1)c1cccc(S(=O)(=O)N2CCCC2)c1	none
CCOC(=O)CC[C@H](NC(=O)Cn1cnc2c(SC)nc(N)nc21)C(=O)OCC	none
Cc1ccc(C(=O)OCc2nnc(-c3ccccc3)o2)cc1S(=O)(=O)N1CCOCC1	none
CC(C)(C)[C@H]1COC(=O)CCCC/C=C\C[C@H](CC(=O)N(CCO)Cc2ccccc2)C(=O)N1	none (no result: HDAC3 inhib, LANA-H2A inh)
CCOc1ccc(NC(=O)CN2C(=O)C(C)SC(C)C2=O)cc1 (stereo not drawn)	Arrestin-AP2 inh 55 (no result: DSG3 Ab inh) | Arr AP2 CP1 inactive | GST GSH counter inactive
Cc1ccc(OCCNC(=O)c2ccc3ccccc3n2)cc1	none
O=C(NC1CCCCC1)N(Cc1cc2cc3c(cc2[nH]c1=O)OCCO3)CC1CCCO1 (stereo not drawn)	none | Arr AP2 CP1 inactive | GST GSH counter inactive
O=C(Nc1ccc(NC(=S)NC(=O)c2ccccc2Cl)cc1)c1cccc(Cl)c1	Arrestin-AP2 inh 59 | Arr AP2 CP1 inactive | GST GSH counter inactive
COc1ccc(C(=O)NNC(=O)c2ccc3ccccc3c2)cc1	none (no result: HDAC3 inhib, LANA-H2A inh, T cell HTS)
O=C(Nc1cccc(F)c1)Nc1cnccn1	none (no result: HDAC3 inhib) | Arr AP2 CP1 inactive | GST GSH counter inactive
CCn1c(C(=O)NCCCc2ccccc2)cc2sccc21	Arrestin-AP2 inh 58 | Arr AP2 CP1 inactive | GST GSH counter inactive
CCc1ccc(C(=O)COC(=O)c2cccs2)cc1	none
Cc1nc(OCC(=O)c2ccc(Cl)cc2)c(C#N)c2c1COC(C)(C)C2	Arrestin-AP2 inh 91 | Arr AP2 CP1 inactive | GST GSH counter inactive
C=CCN1/C(=C(\C#N)C2=NS(=O)(=O)c3ccccc32)N(C)c2ccccc21	Arrestin-AP2 inh 55 | Arr AP2 CP1 inactive | GST GSH counter inactive
NC(=O)NCC(c1ccccc1)C1CCCCC1 (stereo not drawn)	Arrestin-AP2 inh 61 | Arr AP2 CP1 inactive | GST GSH counter inactive
C/C(=N\NC(=O)CNc1ccc(F)cc1)c1cc2ccccc2o1	Arrestin-AP2 inh 64 | Arr AP2 CP1 inactive | GST GSH counter inactive
COC(=O)c1ccc(NC(=O)NC2CCCCC2)cc1	none
CC(C)OC(=O)CSc1nc(Cc2ccccc2)nc2ccccc12	Arrestin-AP2 inh 71 | Arr AP2 CP1 inactive | GST GSH counter inactive
COc1ccc(OC)c(C2C(C(=O)c3ccc(C)o3)=C(O)C(=O)N2c2cc(C)on2)c1 (stereo not drawn)	Arrestin-AP2 inh 59 | Arr AP2 CP1 inactive | GST GSH counter inactive
CCCCCCCCCC1(CC(=O)OCC)SCCN1C(N)=O (stereo not drawn)	none (no result: HDAC3 inhib, Arrestin-AP2 inh, LANA-H2A inh, T cell HTS)
Brc1cccc(CNCc2cccs2)c1	Arrestin-AP2 inh 55 | Arr AP2 CP1 inactive | GST GSH counter inactive
O=C(CSc1nc(O)c(C(c2ccccc2)c2ccccc2)c(=O)[nH]1)N1CCOCC1	Arrestin-AP2 inh 68 | Arr AP2 CP1 inactive | GST GSH counter inactive
COc1cc2c(cc1NC(=O)Nc1ccccc1)oc1ccccc12	none | Arr AP2 CP1 inactive | GST GSH counter inactive
CCc1ccc2[nH]c(=O)c(CN(CCN(CC)CC)C(=O)NC3CCCCC3)cc2c1	HDAC3 inhib inconclusive, Arrestin-AP2 inh 76 | Arr AP2 CP1 inactive | GST GSH counter inactive
Cc1ccc(C)c(OCCC(=O)Nc2ccc(S(=O)(=O)N3CCCC3)cc2)c1	none (no result: HDAC3 inhib, LANA-H2A inh)
Cc1cc2cc(CN(CCCN3CCOCC3)C(=O)NC3CCCCC3)c(=O)[nH]c2cc1C	none | Arr AP2 CP1 inactive | GST GSH counter inactive
